The values below come from paper PMC4091680 (Bioorganic & medicinal chemistry, 2014).

The test system of assay [1] is tubulin (colchicine site). The assay can be described thus: Inhibition of [3H]colchicine binding to tubulin. More on the design: species or system bovine. Conditions: for Inhibition of colchicine binding % Inhibition ± SD: tubulin 1 µM, colchicine 5 µM. The gist of the method:
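Purified bovine brain tubulin at 0.1 mg/mL (1.0 µM) was incubated 10 min at 37 °C with 5.0 µM [3H]colchicine, test compound, 5% (v/v) DMSO and 1.0 M glutamate. Reactions were stopped with 0 °C water, filtered through two stacked DEAE-cellulose filters and washed three times with ice-cold water. Filter-bound radiolabel was counted by liquid scintillation; % inhibition ± SD.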

Assay [2] has as its system purified bovine brain tubulin. Description: Tubulin polymerization assay. The assay is classed as biochemical.
Assay [3] concerns HeLa cells. The assay can be described thus: Flow cytometric cell cycle distribution, HeLa. The assay is classed as cell-based, human. Conditions: 24 h. A digest of the protocol:
(§1)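 Per assay, 5×10^5 cells were exposed to test compound at several concentrations for 24 h. Cells were then collected, fixed in ice-cold 70% ethanol, lysed in buffer with RNase A and 0.1% Triton X-100, PI-stained and run on a flow cytometer. Phase distribution came from DNA histograms; means ± SEM of three independent experiments.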

Assay [4] concerns HL-60 cells. The assay can be described thus: Flow cytometric cell cycle distribution, HL-60. Particulars: HL-60, 24 h. The assay is classed as cell-based, human. A digest of the protocol: as §1
For orientation: In flow cytometry, cells or beads pass a laser one at a time.

Assay [5] concerns HeLa cells. The assay can be described thus: Annexin-V/PI apoptosis assay, HeLa. The assay is classed as cell-based, human. Particulars: 24 or 48 h.
Assay [6] relates to HL-60 cells. The assay can be described thus: Annexin-V/PI apoptosis assay, HL-60. The format is cell-based, human. Conditions: HL-60, 24 or 48 h.
For assay [7], the system named is caspase-3 and PARP in HL-60 cells. Description: Western blot analysis of caspase-3 and PARP. The assay is classed as cell-based, human. Particulars: HL-60, 24 h and 48 h. The gist of the method:
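HL-60 cells were treated with test compound at various concentrations and times, washed in ice-cold PBS and lysed on ice 30 min. Lysates were cleared at 15000 × g, 4 °C, 10 min. Per lane, 20 µg protein (BCA) was separated by SDS-PAGE (7.5–15%) and blotted to PVDF. Membranes were blocked with 5% BSA, probed overnight at 4 °C for caspase-3 and PARP, then with peroxidase secondaries and ECL. Reprobing for β-actin checked loading.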

A further assay has as its system Raji. Description: MTT cytotoxicity assay, Raji. The assay is classed as cell-based, human. Conditions: 48 h. The gist of the method: (§2)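 Cells grew in RPMI-1640 with 10% FBS, L-glutamine, penicillin and streptomycin at 37 °C, 5% CO2. They were seeded at 10,000/well overnight in 1% FBS medium, then treated 48 h with test compound at 0.1–125 µM; the solvent control was 0.1% DMSO. MTT (0.5 mg/mL final) was added for 4 h, formazan dissolved in DMSO, and absorbance read at 570 nm. Quadruplicates were taken as % of solvent control, IC50 from concentration–response curves.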
(Tetrazolium assays rely on reduction of a dye to a coloured formazan, in cell work by metabolically active cells.)

In another assay the test system is HeLa. The assay can be described thus: MTT cytotoxicity assay, HeLa. The assay is classed as cell-based, human. Particulars: 48 h. A digest of the protocol:
as §2

Regarding `COc1ccc(/C=C\c2cc(OC)c(OC)c(OC)c2)cc1O` [CA-4, combretastatin A-4], the “Inhibition of colchicine binding % Inhibition ± SD” value in assay [1] (compound 1 µM) was found to be 88 ± 0.3%; in assay [1] (compound 5 µM), 98 ± 0.8%.
For `COc1ccc(OC)c(NC(=O)/C=C/c2c[nH]c3ccccc23)c1` [Compound 3b, (E)-N-(2,5-Dimethoxyphenyl)-3-(1H-indol-3-yl)acrylamide], the “antitubulin activity (in words)” value in [2] is “inactive”.
For `COc1ccc(NC(=O)/C=C/c2c[nH]c3ccccc23)cc1OC` [Compound 3c, (E)-N-(3,4-Dimethoxyphenyl)-3-(1H-indol-3-yl)acrylamide], the “antitubulin activity (in words)” value in [2] was “inactive”.
With `COc1cc(NC(=O)/C=C/c2c[nH]c3ccccc23)cc(OC)c1` [Compound 3d, (E)-N-(3,5-Dimethoxyphenyl)-3-(1H-indol-3-yl)acrylamide], the “antitubulin activity (in words)” value in [2] is “inactive”.
`COc1cc(NC(=O)/C=C/c2c[nH]c3ccccc23)cc(OC)c1OC` [Compound 3e, (E)-3-(1H-Indol-3-yl)-N-(3,4,5-trimethoxyphenyl)acrylamide]: the “inhibition of [3H]colchicine binding (in words)” value in [1] (compound 50 µM) is “Significant inhibition”. The “lowest concentration giving increase in G2/M phase cells” value in the assay with HeLa cells [3] and in the assay with HL-60 cells [4] was 10 µM each time. Also, the results for the “cells blocked in G2/M” value in the assay with HeLa cells [3] (15–30 µM) and with HL-60 cells [4] (15–30 µM) were “more than 80%” and more than 60%, respectively. Further, the “annexin-V+/PI− and annexin-V+/PI+ fractions (apoptosis)” value is “concentration- and time-dependent increase” in the assay with HeLa cells [5]; “concentration- and time-dependent increase” with HL-60 cells [6]. The PARP cleavage entry in assay [7] is “cleavage of its substrate PARP”. Moreover, the “caspase-3 activation (cleaved fragments)” value in [7] is reported as “induced the activation of caspase-3”.
With `COc1cc(CNC(=O)/C=C/c2c[nH]c3ccccc23)ccc1O` [Compound 3g, (E)-N-(4-Hydroxy-3-methoxybenzyl)-3-(1H-indol-3-yl)acrylamide], the “activity against Raji cells (in words)” value in the assay on Raji is “weak activity”.
`COc1cccc(CNC(=O)/C=C/c2c[nH]c3ccccc23)c1OC` [Compound 3h, (E)-N-(2,3-Dimethoxybenzyl)-3-(1H-indol-3-yl)acrylamide]: the “activity against HeLa cells (in words)” value in the assay with HeLa was “weak activity”.
`COc1ccc(CNC(=O)/C=C/c2c[nH]c3ccccc23)c(OC)c1` [Compound 3i, (E)-N-(2,4-Dimethoxybenzyl)-3-(1H-indol-3-yl)acrylamide]: the “activity against Raji cells (in words)” value in the assay on Raji was “weak activity”.
